Results reported in PubChem BioAssay.
Results filed as inconclusive are left out. Active and inactive are the calls of the source.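 The calls were made as follows, unless noted: active = RAM network inhibition above 8.4% in each of two replicates, 3 SD over the compound average; inconclusive = above 8.4% inhibition in only one replicate; inactive = 8.4% inhibition or less in each replicate.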

Columns and labels:
[1] = S. cerevisiae growth inhibition in permissive medium (OD615), pilot counter-assay for S. cerevisiae lifespan shortening project, permissive growth control (AID 705;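 active = growth inhibition above 25% in both replicates, a cutoff set 3 SD above the mean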); conditions: OD615, 24 h, at 10 µM, stronger effect = higher value
In short: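 System: S. cerevisiae with engineered DeaD lifespan system / Measured by: absorbance (optical density) at 615 nm / Read-out: reduction in yeast growth (OD615) / Times: 4 h cell pre-growth, 24 h exposure at 30 °C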

[2] = S. cerevisiae growth inhibition in restrictive medium, OD615, pilot screen, restrictive growth control, yeast lifespan reduction project (AID 706;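 active = growth inhibition above a set limit, 3 SD over mean compound inhibition, in both replicates, cut at about 43% in these data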;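 also: modified DeaD lifespan yeast strain shifted to restrictive glucose medium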); conditions: OD615, 48 h, at 10 µM, stronger effect = higher value
In short: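 System: Engineered S. cerevisiae DeaD strain | Buffer or medium: Glucose-based CSMM-D restrictive medium | Schedule: 4 h pre-incubation, 48 h exposure at 30 °C | Technique: Optical density at 615 nm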

[3] = doxorubicin toxicity protection in MRP-1 cells – H69AR cells, CellTiter-Glo, duplicate, MRP-1 activator project, pilot screen (AID 807;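 active = viability increase at or above a cutoff of the median across tested compounds plus 3 SD, cut at about 8.5% in these data, passing the limit was not always enough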;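 also: compound pretreatment 18-22 h then 72 h combined with doxorubicin; 0% = doxorubicin alone and 100% = vehicle without doxorubicin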); conditions: H69AR viability with doxorubicin, CellTiter-Glo luminescence; at 10 µM; stronger effect = higher value
[4] = viability of HCT116 without oncogenic beta-catenin – human colon tumor cells, pilot screen (AID 823;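 active = cell viability at or below a set limit in both duplicate runs, the limit being the all-compound median minus 4 SD, cut at about 23% in these data, passing the limit was not always enough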;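 also: 0% = wells killed by 20 µM Hyamine and 100% = untreated DMSO cell wells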); conditions: HCT116 beta-catenin knockout viability, CellTiter-Glo, 60 h; at 10 µM; stronger effect = lower value
[5] = viability of PTEN-null HCT116 cells – cell-based, HCT116 clonal line, CellTiter-Glo, pilot screen (AID 824;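 active = viability at or below 27.92% in each of two runs, the all-compound median minus 4 SD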;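 also: 0% = 20 µM Hyamine control and 100% = vehicle cell control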); conditions: HCT116 PTEN-deleted viability, 60 h, at 10 µM, stronger effect = lower value
[6] = RAM pathway blockade in budding yeast – dse1pr::URA3 reporter, 5-FOA selection, pilot screen (AID 869;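 active = inhibition over a set limit, the all-compound mean plus 3 SD, in both replicate runs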;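 also: 0% = DMSO wells with no growth and 100% = 10 µM 1-NA-PP1 with full growth; RAM network block rescues cells from 5-FOA so hits raise OD615 growth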); conditions: S. cerevisiae dse1pr::URA3 5-FOA growth, OD615, 2 d; at 10 µM; stronger effect = higher value; strain carries analog-sensitive mutant Cbk1 kinase
[7] = RAM signaling pathway blockade in yeast – S. cerevisiae, Pdr1DBD-CYC8 efflux-inhibited sensitized strain, primary screen (AID 1298);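 also: 0% = DMSO untreated cells without growth and 100% = 10 µM 1-NA-PP1 full growth; higher means more yeast growth rescued from 5-FOA killing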; conditions: S. cerevisiae cbk1-as DSE1-URA3 strain, 5-FOA growth OD615, 2 d; at 50 µM; stronger effect = higher value

CCN1CCCC1CNC(=O)Cn1cnc2sc(C)c(S(=O)(=O)N3CCC(C)CC3)c2c1=O (stereo unspecified)
inactive: growth inhibition [1] -4.5% | growth inhibition [2] -14.6% | viability increase [3] -4.44% | viability [4] 104% | viability [5] 84% | inhibition [6] 2.9% | RAM network inhibition [7] 4.06%

COc1ccc(C2C(C(=O)N3CCCCC3)CCC(=O)N2c2cc(OC)c(OC)c(OC)c2)cc1 (stereo unspecified)
inactive: growth inhibition [1] -15% | growth inhibition [2] -5.94% | viability increase [3] -7.12% | viability [4] 100% | viability [5] 89% | inhibition [6] 0.98% | RAM network inhibition [7] 5.22%

CCOC(=O)C1=C(C)Nc2nc(C)nn2C1c1ccc(OCC)c(OC)c1 (stereo unspecified)
inactive: growth inhibition [1] -8.05% | growth inhibition [2] -3.29% | viability increase [3] -4.07% | viability [4] 101% | viability [5] 99% | inhibition [6] 1.44% | RAM network inhibition [7] 0.63%

CC(C)Sc1nc(-c2cccs2)nc2c1c(=O)n(C)c(=O)n2C
inactive: growth inhibition [1] -2.16% | growth inhibition [2] -19% | viability increase [3] -6.85% | viability [4] 77.3% | viability [5] 69.4% | inhibition [6] 1.46% | RAM network inhibition [7] 7.05%

Cc1oc(-c2cccc(Cl)c2)nc1CN1CCCC(C(=O)NC(C)c2ccc3c(c2)OCCO3)C1 (stereo unspecified)
inactive: growth inhibition [1] -7.17% | growth inhibition [2] -16.3% | viability increase [3] -4.74% | viability [4] 33.7% | viability [5] 37.5% | inhibition [6] 2.46% | RAM network inhibition [7] 5.6%

Cc1cc(Nc2ccccc2F)n2nc(C)nc2n1
inactive: growth inhibition [1] -13% | growth inhibition [2] -6.23% | viability increase [3] -1.87% | viability [4] 99.2% | viability [5] 99.5% | inhibition [6] 1.95% | RAM network inhibition [7] 0.37%

COC(=O)CC1SC(=O)NC1=Nc1ccccc1 (stereo unspecified)
inactive: growth inhibition [1] -7.63% | growth inhibition [2] -0.1% | viability increase [3] 0.96% | viability [4] 106% | viability [5] 89.1% | inhibition [6] 1.42% | RAM network inhibition [7] 4.94%

CCOc1ccc(Nc2cc(C)nc3nc(C)nn23)cc1
inactive: growth inhibition [1] -10.9% | growth inhibition [2] 5.96% | viability increase [3] -3.11% | viability [4] 110% | viability [5] 93.9% | inhibition [6] 0.67% | RAM network inhibition [7] 2.62%

Cc1cc(=O)oc2cc3c(cc12)OCCN3
inactive: growth inhibition [1] 5.96% | growth inhibition [2] 2.04% | viability increase [3] -1.47% | viability [4] 93% | viability [5] 97.6% | inhibition [6] 2.65% | RAM network inhibition [7] 3.78%

COc1ccc(S(=O)(=O)N(CC(=O)Nc2ccc3c(c2)OCO3)c2ccccc2OC)cc1
inactive: growth inhibition [1] -20.4% | growth inhibition [2] -13.9% | viability increase [3] -5.32% | viability [4] 69% | viability [5] 79.8% | inhibition [6] 2.13% | RAM network inhibition [7] 6.05%

CSC1=NCCN1C(=O)C(C)(C)Oc1ccc(Cl)cc1
inactive: growth inhibition [1] 7.64% | growth inhibition [2] 4.49% | viability increase [3] -4.07% | viability [4] 91.2% | viability [5] 84.7% | inhibition [6] 0.3% | RAM network inhibition [7] -0.37%

CCCc1cc(C(=O)N2CCN(C(c3ccccc3)c3ccccc3)CC2)no1
inactive: growth inhibition [1] -10.9% | growth inhibition [2] -6.91% | viability increase [3] 4.46% | viability [4] 98.7% | viability [5] 90.9% | inhibition [6] 0.485% | RAM network inhibition [7] 5.99%

Brc1[nH]nc2ccccc12
inactive: growth inhibition [1] -1.23% | growth inhibition [2] 5.22% | viability increase [3] -3.24% | viability [4] 96.7% | viability [5] 94.9% | inhibition [6] 0.28% | RAM network inhibition [7] 0.05%

CSC1=NCCN1C(=O)c1ccc(S(=O)(=O)N2CCOCC2)cc1
inactive: growth inhibition [1] 3.77% | growth inhibition [2] 10.2% | viability increase [3] -1.31% | viability [4] 102% | viability [5] 94.1% | inhibition [6] 0.62% | RAM network inhibition [7] 3.04%

COc1ccc2oc(C(=O)C3CC3)c(NC(=O)CCCN3C(=O)c4ccccc4C3=O)c2c1
inactive: growth inhibition [1] 2.6% | growth inhibition [2] 6.11% | viability increase [3] -3.63% | viability [4] 102% | viability [5] 93.6% | inhibition [6] 0.995% | RAM network inhibition [7] 3.53%

CC1CN(C(c2cccs2)c2sc3ncnn3c2O)CC(C)O1 (stereo unspecified)
inactive: growth inhibition [1] -15% | growth inhibition [2] -4.9% | viability increase [3] 0.14% | viability [4] 101% | viability [5] 97.8% | inhibition [6] 2.26% | RAM network inhibition [7] 4.47%

Cc1ccc(-c2nc(CS(=O)CC(=O)N3CCN(c4ncccn4)CC3)c(C)o2)cc1 (stereo unspecified)
inactive: growth inhibition [1] -0.52% | growth inhibition [2] 10.7% | viability increase [3] -2.28% | viability [4] 76.8% | viability [5] 90.2% | inhibition [6] 2.31% | RAM network inhibition [7] 4.78%

CC(C)c1nnc(NC(=O)CSc2ncn[nH]2)s1
inactive: growth inhibition [1] -14.4% | growth inhibition [2] -13.9% | viability increase [3] -0.74% | viability [4] 98.3% | viability [5] 94.2% | inhibition [6] 0.135% | RAM network inhibition [7] 1.34%

CCc1cc(=O)oc2cc(C)cc(O)c12
inactive: growth inhibition [1] -16.6% | growth inhibition [2] -7.76% | viability increase [3] -1.72% | viability [4] 95.3% | viability [5] 99.8% | inhibition [6] 0.2% | RAM network inhibition [7] 1.99%

c1cc2c3c(cccc3c1)C(N1CCCCC1)=N2
inactive: growth inhibition [1] 1.8% | growth inhibition [2] -3.38% | viability increase [3] -4.54% | viability [4] 72.1% | viability [5] 74.4% | inhibition [6] 0.665% | RAM network inhibition [7] 1.88%

Cc1nc(-c2ccc(S(=O)(=O)N3CCCCCC3)cc2)cs1
inactive: growth inhibition [1] 10.7% | growth inhibition [2] 2.95% | viability increase [3] -2.37% | viability [4] 90.8% | viability [5] 89.7% | inhibition [6] 0.075% | RAM network inhibition [7] 1.28%

CC(=O)N(c1ccc(C)cc1)C1C=CS(=O)(=O)C1 (stereo unspecified)
inactive: growth inhibition [1] -8.96% | growth inhibition [2] 7.8% | viability increase [3] -0.41% | viability [4] 101% | viability [5] 105% | inhibition [6] 0.6% | RAM network inhibition [7] 7.21%

N#CC1=C2SCN(Cc3ccco3)CN2C(=O)CC1c1c(F)cccc1Cl (stereo unspecified)
inactive: growth inhibition [1] -2.04% | growth inhibition [2] 20.3% | viability increase [3] -4.91% | viability [4] 88% | viability [5] 88.1% | inhibition [6] 1.95% | RAM network inhibition [7] 4.76%

CC1CCN(CCCNC(=O)c2cc3c(=O)n(C)c4ccccc4c3n2C)CC1
inactive: growth inhibition [1] 0.225% | growth inhibition [2] -4.35% | viability increase [3] -5.04% | viability [4] 43.1% | viability [5] 50% | inhibition [6] -0.26% | RAM network inhibition [7] 1.43%

CCc1c(C)nc(SCCOc2ccc(OC)cc2)[nH]c1=O
inactive: growth inhibition [1] -12.6% | growth inhibition [2] -9.17% | viability increase [3] -0.04% | viability [4] 108% | viability [5] 93.9% | inhibition [6] -0.015% | RAM network inhibition [7] 1.64%

Cc1cc(C)nc(SCSc2nc(C)cc(C)n2)n1
inactive: growth inhibition [1] 0.095% | growth inhibition [2] 5.64% | viability increase [3] -2.17% | viability [4] 104% | viability [5] 103% | inhibition [6] 1.23% | RAM network inhibition [7] 5.29%

CCCCCn1c(NCc2ccco2)nc2ccccc21
inactive: growth inhibition [1] 0.22% | growth inhibition [2] 1.09% | viability increase [3] -5.56% | viability [4] 84.9% | viability [5] 72.9% | inhibition [6] 1.6% | RAM network inhibition [7] 1.9%

CCOC(=O)c1c(NC(=O)CN2CCCCC2)sc2c1CCCC2O (stereo unspecified)
inactive: growth inhibition [1] -10.4% | growth inhibition [2] -0.48% | viability increase [3] -4.26% | viability [4] 70.3% | viability [5] 65.2% | inhibition [6] -0.195% | RAM network inhibition [7] 4.1%

Cc1cc(C)nc(SCCn2c(N3CCC(C)CC3)nc3c2c(=O)n(C)c(=O)n3C)n1
inactive: growth inhibition [1] -3.83% | growth inhibition [2] 0.625% | viability increase [3] 1.09% | viability [4] 99.9% | viability [5] 97.3% | inhibition [6] 1.71% | RAM network inhibition [7] 1.91%

CCCCCn1c(SCCOCC)nc2c1c(=O)[nH]c(=O)n2C
inactive: growth inhibition [1] -10.1% | growth inhibition [2] -15.6% | viability increase [3] -0.61% | viability [4] 96.2% | viability [5] 97.2% | inhibition [6] 1.75% | RAM network inhibition [7] 4.65%

O=c1cc(O)sc2ccccc12
inactive: growth inhibition [1] -4.72% | growth inhibition [2] -8.78% | viability increase [3] -2.09% | viability [4] 96.4% | viability [5] 94.4% | inhibition [6] 0.79% | RAM network inhibition [7] -0.87%

CCCCN1C(=O)C2C(c3ccc(OC)cc3O)NC(CC(C)C)(C(=O)O)C2C1=O (stereo unspecified)
inactive: growth inhibition [1] -7.45% | growth inhibition [2] -8.79% | viability increase [3] 0.44% | viability [4] 97.7% | viability [5] 92.7% | inhibition [6] 0.895% | RAM network inhibition [7] 0.99%

O=C(CSc1nc2ccccc2[nH]1)Nc1ccc(F)cc1
inactive: growth inhibition [1] 3.95% | growth inhibition [2] 11.3% | viability increase [3] 0.83% | viability [4] 97.7% | viability [5] 90.2% | inhibition [6] 0.255% | RAM network inhibition [7] 5.07%
